{"source": "ChEMBL document CHEMBL5705899", "about": "(Biochem J, 2014)", "key": {"[1]": {"biological_target": "Inhibitor of nuclear factor kappa-B kinase subunit beta (Homo sapiens) (UniProt O14920)", "sequence (O14920 whole entry)": "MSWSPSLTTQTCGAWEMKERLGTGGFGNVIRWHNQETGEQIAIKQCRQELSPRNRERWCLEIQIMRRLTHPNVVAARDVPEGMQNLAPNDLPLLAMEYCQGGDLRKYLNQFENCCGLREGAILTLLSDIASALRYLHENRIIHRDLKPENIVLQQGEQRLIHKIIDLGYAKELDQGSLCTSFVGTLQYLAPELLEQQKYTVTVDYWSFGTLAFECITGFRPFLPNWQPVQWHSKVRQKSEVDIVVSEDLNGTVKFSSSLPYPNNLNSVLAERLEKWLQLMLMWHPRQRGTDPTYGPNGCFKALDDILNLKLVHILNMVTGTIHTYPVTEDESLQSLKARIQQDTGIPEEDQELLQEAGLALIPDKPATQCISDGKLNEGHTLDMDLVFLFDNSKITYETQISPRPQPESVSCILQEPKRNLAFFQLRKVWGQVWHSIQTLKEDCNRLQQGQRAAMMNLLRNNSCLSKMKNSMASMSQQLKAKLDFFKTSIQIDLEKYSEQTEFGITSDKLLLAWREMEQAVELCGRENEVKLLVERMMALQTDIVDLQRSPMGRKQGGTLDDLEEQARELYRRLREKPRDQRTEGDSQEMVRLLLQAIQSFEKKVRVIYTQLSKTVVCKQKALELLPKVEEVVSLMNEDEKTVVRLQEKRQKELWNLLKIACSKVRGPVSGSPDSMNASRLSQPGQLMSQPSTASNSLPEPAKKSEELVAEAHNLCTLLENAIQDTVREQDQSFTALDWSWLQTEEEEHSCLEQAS", "assay": "Inhibition of human IKKbeta at 1 uM using RBER-CHKtide as substrate in presence of 33P-ATP by ProQinase assay"}, "[2]": {"test_system": "Ribosomal protein S6 kinase beta-1 (Homo sapiens), P23443 [T412E]", "assay": "Inhibition of recombinant human His6-tagged S6K1 T412E mutant (1 to 421 residues) expressed in baculovirus infected sf21 cells assessed as remaining activity at 1 uM using KKRNRTLTVas substrate incubated for 30 mins in presence of [gamma-33P]ATP by filter binding method relative to control"}, "[3]": {"biological_target": "Phosphatidylinositol 4-phosphate 3-kinase C2 domain-containing subunit alpha (Homo sapiens, UniProt O00443)", "assay": "Inhibition of human PIK3C2A using PIP2/PS as substrate by ADP-Glo assay"}, "[4]": {"biological_target": "Ephrin type-A receptor 4 (Homo sapiens) (UniProt P54764)", "assay": "(§1) Inhibition of recombinant human N-terminal GST-tagged EPHA4 (570 to 986 residues) expressed in Escherichia coli assessed as remaining activity at 1 uM using Poly (Glu,Tyr) as substrate incubated for 30 mins in presence of [gamma-33P]ATP by filter binding method relative to control"}, "[5]": {"biological_target": "Phosphatidylinositol 4-kinase beta (Homo sapiens, UniProt Q9UBF8)", "sequence (Q9UBF8 2-816 limits assumed)": "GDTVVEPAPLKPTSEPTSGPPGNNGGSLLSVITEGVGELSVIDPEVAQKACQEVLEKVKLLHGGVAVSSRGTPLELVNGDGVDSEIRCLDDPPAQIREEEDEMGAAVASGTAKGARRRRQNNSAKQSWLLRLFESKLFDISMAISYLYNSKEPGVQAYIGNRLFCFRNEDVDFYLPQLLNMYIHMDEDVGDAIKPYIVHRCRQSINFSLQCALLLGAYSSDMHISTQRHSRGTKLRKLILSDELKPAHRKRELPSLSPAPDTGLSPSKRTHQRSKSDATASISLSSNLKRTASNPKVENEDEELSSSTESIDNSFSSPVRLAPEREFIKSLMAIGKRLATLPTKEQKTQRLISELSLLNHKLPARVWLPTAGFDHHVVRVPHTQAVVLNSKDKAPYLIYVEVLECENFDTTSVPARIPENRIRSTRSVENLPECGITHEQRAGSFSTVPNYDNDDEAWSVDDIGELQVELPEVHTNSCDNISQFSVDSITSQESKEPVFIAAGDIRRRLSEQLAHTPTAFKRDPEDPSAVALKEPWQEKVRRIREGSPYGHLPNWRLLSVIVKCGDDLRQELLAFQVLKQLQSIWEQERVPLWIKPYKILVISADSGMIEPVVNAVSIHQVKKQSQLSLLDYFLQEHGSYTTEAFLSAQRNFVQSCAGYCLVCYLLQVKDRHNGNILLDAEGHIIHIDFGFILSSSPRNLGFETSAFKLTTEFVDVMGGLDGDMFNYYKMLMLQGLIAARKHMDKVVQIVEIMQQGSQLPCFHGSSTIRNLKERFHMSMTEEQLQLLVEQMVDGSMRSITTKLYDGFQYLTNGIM", "assay": "Inhibition of recombinant human N-terminal His6-tagged PIK4Cbeta (1 to 801 residues) expressed in baculovirus expression system at 1 uM using […] as substrate incubated for 45 mins by ADP-Glo assay"}, "[6]": {"biological_target": "Serine/threonine-protein kinase PLK1 (Homo sapiens) (UniProt P53350)", "assay": "Inhibition of human PLK1 at 1 uM using RBER-CHKtide as substrate in presence of 33P-ATP by ProQinase assay"}, "[7]": {"biological_target": "CDK2/Cyclin A2 (Homo sapiens) (UniProt P24941+P20248)", "assay": "as §1, with “CDK2 (2” for “EPHA4 (570”, “298 residues)/N-terminal GST-tagged Cyclin A2 (171 to 432” for “986”, “YSPTSPSYSPTSPSYSPTSPKKK” for “Poly (Glu,Tyr)”"}, "[8]": {"biological_target": "Epidermal growth factor receptor (Homo sapiens) (UniProt P00533)", "assay": "Inhibition of human EGFR at 1 uM using RBER-CHKtide as substrate in presence of 33P-ATP by ProQinase assay"}, "[9]": {"biological_target": "Ephrin type-B receptor 2 (Homo sapiens) (UniProt P29323)", "sequence (P29323 whole entry, the tested form may be a part)": "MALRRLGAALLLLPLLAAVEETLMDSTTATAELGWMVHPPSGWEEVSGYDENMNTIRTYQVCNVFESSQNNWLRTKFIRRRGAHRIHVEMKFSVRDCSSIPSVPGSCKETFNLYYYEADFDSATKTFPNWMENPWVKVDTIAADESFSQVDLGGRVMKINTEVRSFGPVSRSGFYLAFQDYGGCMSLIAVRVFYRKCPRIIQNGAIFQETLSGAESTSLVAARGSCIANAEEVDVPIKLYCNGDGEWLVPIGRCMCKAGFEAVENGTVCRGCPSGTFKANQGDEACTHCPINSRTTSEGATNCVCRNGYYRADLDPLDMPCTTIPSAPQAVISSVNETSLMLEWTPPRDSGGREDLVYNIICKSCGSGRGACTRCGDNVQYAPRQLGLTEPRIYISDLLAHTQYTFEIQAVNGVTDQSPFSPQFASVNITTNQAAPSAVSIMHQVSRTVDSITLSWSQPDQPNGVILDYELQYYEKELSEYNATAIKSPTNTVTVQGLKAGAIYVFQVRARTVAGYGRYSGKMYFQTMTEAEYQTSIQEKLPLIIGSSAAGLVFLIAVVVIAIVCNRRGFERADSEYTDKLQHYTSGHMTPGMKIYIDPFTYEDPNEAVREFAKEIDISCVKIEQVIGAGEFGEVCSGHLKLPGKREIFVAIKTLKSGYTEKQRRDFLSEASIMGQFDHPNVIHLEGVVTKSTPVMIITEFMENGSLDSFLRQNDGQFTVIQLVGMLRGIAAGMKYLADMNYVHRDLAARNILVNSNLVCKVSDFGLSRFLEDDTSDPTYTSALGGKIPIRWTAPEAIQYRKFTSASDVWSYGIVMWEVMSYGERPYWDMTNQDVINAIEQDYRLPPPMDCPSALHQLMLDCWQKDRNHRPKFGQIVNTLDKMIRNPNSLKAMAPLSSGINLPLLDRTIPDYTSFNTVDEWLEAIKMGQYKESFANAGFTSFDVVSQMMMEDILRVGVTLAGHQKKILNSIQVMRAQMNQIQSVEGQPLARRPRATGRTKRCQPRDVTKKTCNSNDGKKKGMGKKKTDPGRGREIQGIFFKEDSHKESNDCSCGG", "assay": "Inhibition of recombinant human N-terminal His6-tagged EPHB2 (560 to 987 residues) expressed in baculovirus infected Sf21 cells assessed as remaining activity at 1 uM using Poly (Glu,Tyr) as substrate incubated for 30 mins in presence of [gamma-33P]ATP by filter binding method relative to control"}, "[10]": {"biological_target": "Dual specificity protein kinase CLK2 (Homo sapiens) (UniProt P49760)", "sequence (P49760 whole entry, looked up, the tested form may be a part)": "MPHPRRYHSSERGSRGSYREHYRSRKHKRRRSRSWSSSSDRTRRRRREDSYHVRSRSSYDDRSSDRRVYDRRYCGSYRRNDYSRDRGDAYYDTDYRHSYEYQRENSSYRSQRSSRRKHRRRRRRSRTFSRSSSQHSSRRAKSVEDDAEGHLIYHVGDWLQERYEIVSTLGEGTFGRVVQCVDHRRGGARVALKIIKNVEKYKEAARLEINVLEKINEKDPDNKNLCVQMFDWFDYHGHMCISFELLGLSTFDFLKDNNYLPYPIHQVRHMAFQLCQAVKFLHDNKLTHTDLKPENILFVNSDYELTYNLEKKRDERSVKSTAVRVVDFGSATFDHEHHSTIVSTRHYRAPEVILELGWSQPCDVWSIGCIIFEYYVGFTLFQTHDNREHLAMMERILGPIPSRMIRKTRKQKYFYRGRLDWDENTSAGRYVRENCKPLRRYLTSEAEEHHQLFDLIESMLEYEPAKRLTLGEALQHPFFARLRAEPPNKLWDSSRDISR", "assay": "Inhibition of recombinant human N-terminal GST-tagged CLK2 (138 to 499 residues) expressed in baculovirus infected Sf21 cells assessed as remaining activity at 1 uM using RNRYRDVSPFDHSR as substrate incubated for 30 mins in presence of [gamma-33P]ATP by filter binding method relative to control"}, "[11]": {"biological_target": "Tyrosine-protein kinase ITK/TSK (Homo sapiens) (UniProt Q08881)", "assay": "Inhibition of human ITK at 1 uM using polyEY as substrate in presence of 33P-ATP by ProQinase assay"}, "[12]": {"biological_target": "Protein kinase C theta type (Homo sapiens) (UniProt Q04759)", "assay": "Inhibition of human PKCtheta at 1 uM using 3xChocktide-PKC as substrate in presence of 33P-ATP by ProQinase assay"}, "[13]": {"biological_target": "Mitogen-activated protein kinase 15 (Homo sapiens) (UniProt Q8TD08)", "assay": "Inhibition of human ERK7 at 1 uM using RBER-CHKtide as substrate in presence of 33P-ATP by ProQinase assay"}, "[14]": {"biological_target": "Insulin receptor (Homo sapiens) (UniProt P06213)", "assay": "(§2) Inhibition of recombinant human N-terminal His6-tagged IR (1001 to 1382 residues) expressed in baculovirus infected Sf21 cells assessed as remaining activity at 1 uM using KKSRGDYMTMQIG as substrate incubated for 30 mins in presence of [gamma-33P]ATP by filter binding method relative to control"}, "[15]": {"biological_target": "Platelet-derived growth factor receptor alpha (Homo sapiens) (UniProt P16234)", "sequence (P16234 whole entry)": "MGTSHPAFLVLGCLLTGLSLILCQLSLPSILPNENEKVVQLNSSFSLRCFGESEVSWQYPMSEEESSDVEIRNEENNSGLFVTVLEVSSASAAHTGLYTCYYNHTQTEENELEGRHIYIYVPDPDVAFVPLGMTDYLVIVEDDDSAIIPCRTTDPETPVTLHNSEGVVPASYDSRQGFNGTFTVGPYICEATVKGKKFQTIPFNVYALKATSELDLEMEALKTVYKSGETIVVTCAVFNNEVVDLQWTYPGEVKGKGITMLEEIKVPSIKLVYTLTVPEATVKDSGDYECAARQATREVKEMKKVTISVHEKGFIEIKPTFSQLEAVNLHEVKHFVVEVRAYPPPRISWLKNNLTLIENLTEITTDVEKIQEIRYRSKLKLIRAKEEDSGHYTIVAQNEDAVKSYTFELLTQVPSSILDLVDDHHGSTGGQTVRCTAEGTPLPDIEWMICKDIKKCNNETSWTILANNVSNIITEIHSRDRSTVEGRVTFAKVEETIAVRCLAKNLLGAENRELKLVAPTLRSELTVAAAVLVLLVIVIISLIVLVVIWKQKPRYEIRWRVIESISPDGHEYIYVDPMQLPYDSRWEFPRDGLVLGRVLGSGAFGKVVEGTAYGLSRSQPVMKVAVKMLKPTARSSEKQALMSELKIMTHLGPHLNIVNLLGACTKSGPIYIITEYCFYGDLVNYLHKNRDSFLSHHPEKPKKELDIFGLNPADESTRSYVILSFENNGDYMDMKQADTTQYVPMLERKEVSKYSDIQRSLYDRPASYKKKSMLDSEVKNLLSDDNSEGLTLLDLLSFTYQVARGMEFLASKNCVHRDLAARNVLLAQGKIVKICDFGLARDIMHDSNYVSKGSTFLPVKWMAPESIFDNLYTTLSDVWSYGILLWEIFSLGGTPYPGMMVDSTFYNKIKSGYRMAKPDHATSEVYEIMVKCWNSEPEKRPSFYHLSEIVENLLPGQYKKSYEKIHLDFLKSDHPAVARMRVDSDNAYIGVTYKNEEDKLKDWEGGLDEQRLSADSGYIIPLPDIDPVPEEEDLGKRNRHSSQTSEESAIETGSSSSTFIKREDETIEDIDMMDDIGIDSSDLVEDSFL", "assay": "Inhibition of recombinant human PDGFRalpha (551 to […] residues) expressed in baculovirus infected Sf21 cells assessed as remaining activity at 1 uM using KKKKEEIYFFFG as substrate incubated for 30 mins in presence of [gamma-33P]ATP by filter binding method relative to control"}, "[16]": {"biological_target": "Eukaryotic elongation factor 2 kinase (Homo sapiens) (UniProt O00418)", "assay": "Inhibition of recombinant human N-terminal GST-tagged EF2K (2 to 725 residues) expressed in Escherichia coli assessed as remaining activity at 1 uM using RKKFGESKTKTKEFL as substrate incubated for 30 mins in presence of [gamma-33P]ATP by filter binding method relative to control"}, "[17]": {"biological_target": "Myosin light chain kinase, smooth muscle (Homo sapiens) (UniProt Q15746)", "assay": "Inhibition of recombinant human N-terminal GST-tagged SmMLCK (475 to 838 residues) expressed in Escherichia coli assessed as remaining activity at 1 uM using KKRPQRATSNVFA as substrate incubated for 30 mins in presence of [gamma-33P]ATP by filter binding method relative to control"}, "[18]": {"biological_target": "Tyrosine-protein kinase ZAP-70 (Homo sapiens) (UniProt P43403)", "assay": "Inhibition of human ZAP70 at 1 uM using polyEY as substrate in presence of 33P-ATP by ProQinase assay"}, "[19]": {"biological_target": "Tyrosine-protein kinase receptor TYRO3 (Homo sapiens) (UniProt Q06418)", "sequence (Q06418 whole entry)": "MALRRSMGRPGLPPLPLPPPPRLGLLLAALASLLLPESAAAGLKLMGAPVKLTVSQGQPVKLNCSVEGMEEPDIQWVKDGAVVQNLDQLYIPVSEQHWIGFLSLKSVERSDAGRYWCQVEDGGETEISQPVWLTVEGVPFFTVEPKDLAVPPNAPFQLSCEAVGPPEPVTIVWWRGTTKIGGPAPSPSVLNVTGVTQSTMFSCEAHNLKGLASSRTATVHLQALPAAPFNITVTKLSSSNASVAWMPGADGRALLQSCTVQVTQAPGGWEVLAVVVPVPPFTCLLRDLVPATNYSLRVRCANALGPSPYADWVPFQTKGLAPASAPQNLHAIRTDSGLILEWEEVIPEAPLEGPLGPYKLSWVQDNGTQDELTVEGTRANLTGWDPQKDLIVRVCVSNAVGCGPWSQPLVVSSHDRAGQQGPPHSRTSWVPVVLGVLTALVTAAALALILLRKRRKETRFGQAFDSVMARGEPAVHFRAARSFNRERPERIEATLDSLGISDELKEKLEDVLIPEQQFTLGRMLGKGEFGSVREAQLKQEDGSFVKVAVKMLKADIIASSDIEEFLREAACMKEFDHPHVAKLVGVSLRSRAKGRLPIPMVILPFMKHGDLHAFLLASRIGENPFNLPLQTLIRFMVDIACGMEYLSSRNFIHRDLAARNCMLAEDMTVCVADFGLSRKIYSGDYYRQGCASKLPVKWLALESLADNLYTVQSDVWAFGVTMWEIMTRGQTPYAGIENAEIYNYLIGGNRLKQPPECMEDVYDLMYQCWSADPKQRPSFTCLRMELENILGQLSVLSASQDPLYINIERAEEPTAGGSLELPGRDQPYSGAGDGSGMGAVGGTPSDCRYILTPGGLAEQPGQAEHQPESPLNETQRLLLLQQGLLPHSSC", "assay": "Inhibition of human TYRO3 at 1 uM using PolyEY as substrate in presence of 33P-ATP by ProQinase assay"}, "[20]": {"biological_target": "Casein kinase 2 (Homo sapiens) (UniProt P67870+P68400+P19784+Q8NEV1)", "assay": "Inhibition of CK2 (unknown origin) assessed as remaining activity at 1 uM relative to control", "type": "protein assay", "procedure,_shortened": "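Dundee panel of 140 protein kinases, tested at a single 1 μM concentration. Each assay was run in triplicate. Remaining activity is expressed relative to a control reaction without inhibitor, as mean ± S.D. Conditions for each kinase were those of the screening centre.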"}, "[21]": {"biological_target": "Tyrosine-protein kinase Fyn (Homo sapiens) (UniProt P06241)", "assay": "Inhibition of human FYN at 1 uM using polyEY as substrate in presence of 33P-ATP by ProQinase assay"}, "[22]": {"biological_target": "Serine/threonine-protein kinase Sgk2 (Homo sapiens) (UniProt Q9HBY8)", "assay": "Inhibition of human SGK2 at 1 uM using RBER-GSK3 as substrate in presence of 33P-ATP by ProQinase assay"}, "[23]": {"test_system": "RAC-alpha serine/threonine-protein kinase (Homo sapiens), P31749 [S473D]", "assay": "as §2, with “human” for “human N-terminal”, “PKBalpha S473D mutant (118” for “IR (1001”, “480” for “1382”, “crosstide peptide” for “KKSRGDYMTMQIG”"}}, "note": "Calls of active or inactive are those of the source. The calls are words filed in the database; no cut-off is given here."}
{"smiles": "CC(C)(O)CNc1ncc(-c2ccnc(Nc3ccnc(Cl)c3)n2)c(CC2CC2)n1", "values": [{"measurement": "inhibition", "setting": "[1]", "result": "inactive"}, {"measurement": "Activity", "setting": "[2]", "result": 116, "unit": "%"}, {"measurement": "IC50", "setting": "[3]", "result": "> 10", "unit": "µM"}, {"measurement": "Activity", "setting": "[4]", "result": 93, "unit": "%"}, {"measurement": "inhibition", "setting": "[5]", "result": "inactive"}, {"measurement": "inhibition", "setting": "[6]", "result": "inactive"}, {"measurement": "Activity", "setting": "[7]", "result": 88, "unit": "%"}, {"measurement": "inhibition", "setting": "[8]", "result": "inactive"}, {"measurement": "Activity", "setting": "[9]", "result": 109, "unit": "%"}, {"measurement": "Activity", "setting": "[10]", "result": 82, "unit": "%"}, {"measurement": "inhibition", "setting": "[11]", "result": "inactive"}, {"measurement": "inhibition", "setting": "[12]", "result": "inactive"}, {"measurement": "inhibition", "setting": "[13]", "result": "inactive"}, {"measurement": "Activity", "setting": "[14]", "result": 109, "unit": "%"}, {"measurement": "Activity", "setting": "[15]", "result": 121, "unit": "%"}, {"measurement": "Activity", "setting": "[16]", "result": 115, "unit": "%"}, {"measurement": "Activity", "setting": "[17]", "result": 97, "unit": "%"}, {"measurement": "inhibition", "setting": "[18]", "result": "inactive"}, {"measurement": "inhibition", "setting": "[19]", "result": "inactive"}, {"measurement": "Activity", "setting": "[20]", "result": 111, "unit": "%"}, {"measurement": "inhibition", "setting": "[21]", "result": "inactive"}, {"measurement": "inhibition", "setting": "[22]", "result": "inactive"}, {"measurement": "Activity", "setting": "[23]", "result": 116, "unit": "%"}]}
